This is an account of results in ChEMBL document CHEMBL2417369, “Synthesis and evaluation of heteroaryl substituted diazaspirocycles as scaffolds to probe the ATP-binding site of protein kinases” (Bioorg Med Chem, 2013).

Assay [1] deals with Glycogen synthase kinase-3 beta (Homo sapiens, UniProt P49841). The experiment in a line: Inhibition of GSK3beta (unknown origin) at 30 uM by microfluidic mobility shift assay relative to control. In short, it runs like this: (§1)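 Single-point screen in a 24-enzyme kinase panel using a microfluidic assay. Each compound was tested at […] with ATP at roughly the Km for each enzyme. The pan-AGC inhibitor H-89 served as an internal control on every plate.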

The target of assay [2] is Insulin receptor (Homo sapiens) (UniProt P06213). The experiment in a line: Inhibition of INSR (unknown origin) at 30 uM by microfluidic mobility shift assay relative to control. In short, it runs like this:
as §1

The species named for another assay is Homo sapiens. Put plainly: Inhibition of PKA (unknown origin) at 30 uM by microfluidic mobility shift assay relative to control. In short, it runs like this: as §1
Assay [3] addresses Protein kinase C (PKC) (Homo sapiens) (UniProt O94806+P41743+P17252+P05129+Q05655+P05771+Q05513+Q02156+P24723+Q15139+Q04759). The experiment in a line: Inhibition of PKC (unknown origin) at 30 uM by microfluidic mobility shift assay relative to control. In a few lines:
as §1

Assay [4] deals with T1, Aurora kinase A (Homo sapiens) (UniProt O14965).
T1 sequence (whole entry): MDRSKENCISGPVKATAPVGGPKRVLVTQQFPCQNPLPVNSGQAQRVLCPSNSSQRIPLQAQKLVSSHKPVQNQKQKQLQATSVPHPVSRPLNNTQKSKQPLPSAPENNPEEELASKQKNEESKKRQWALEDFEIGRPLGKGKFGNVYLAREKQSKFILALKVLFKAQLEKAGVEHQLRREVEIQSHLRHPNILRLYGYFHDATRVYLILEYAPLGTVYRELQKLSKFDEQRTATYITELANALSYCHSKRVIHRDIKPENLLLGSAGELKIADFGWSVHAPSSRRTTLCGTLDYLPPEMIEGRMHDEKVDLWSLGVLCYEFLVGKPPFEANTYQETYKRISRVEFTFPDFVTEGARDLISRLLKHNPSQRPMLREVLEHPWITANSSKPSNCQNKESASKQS
The experiment in a line: Inhibition of AURA (unknown origin) at 30 uM by microfluidic mobility shift assay relative to control. In a few lines:
as §1

Assay [5] concerns the target Tyrosine-protein kinase ABL1 (Homo sapiens, UniProt P00519). Put plainly: Inhibition of ABL (unknown origin) at 30 uM by microfluidic mobility shift assay relative to control. In a few lines: as §1
Assay [6] addresses Tyrosine-protein kinase Lyn (Homo sapiens, UniProt P07948). Put plainly: Inhibition of LYN (unknown origin) at 30 uM by microfluidic mobility shift assay relative to control. In a few lines:
as §1

The target of assay [7] is Serine/threonine-protein kinase Chk2 (Homo sapiens, UniProt O96017). The experiment in a line: Inhibition of CHK2 (unknown origin) at 30 uM by microfluidic mobility shift assay relative to control. In a few lines: as §1
Assay [8] concerns the target RAC-beta serine/threonine-protein kinase (Homo sapiens, UniProt P31751). The experiment in a line: Inhibition of AKT2 (unknown origin) at 30 uM by microfluidic mobility shift assay relative to control. In short, it runs like this: as §1
In assay [9] the target is RAC-alpha serine/threonine-protein kinase (Homo sapiens, UniProt P31749). The experiment in a line: Inhibition of AKT1 (unknown origin) at 30 uM by microfluidic mobility shift assay relative to control. In short, it runs like this: as §1
The target in assay [10] is T2, Serine/threonine-protein kinase D2 (Homo sapiens) (UniProt Q9BZL6).
T2 sequence (whole entry): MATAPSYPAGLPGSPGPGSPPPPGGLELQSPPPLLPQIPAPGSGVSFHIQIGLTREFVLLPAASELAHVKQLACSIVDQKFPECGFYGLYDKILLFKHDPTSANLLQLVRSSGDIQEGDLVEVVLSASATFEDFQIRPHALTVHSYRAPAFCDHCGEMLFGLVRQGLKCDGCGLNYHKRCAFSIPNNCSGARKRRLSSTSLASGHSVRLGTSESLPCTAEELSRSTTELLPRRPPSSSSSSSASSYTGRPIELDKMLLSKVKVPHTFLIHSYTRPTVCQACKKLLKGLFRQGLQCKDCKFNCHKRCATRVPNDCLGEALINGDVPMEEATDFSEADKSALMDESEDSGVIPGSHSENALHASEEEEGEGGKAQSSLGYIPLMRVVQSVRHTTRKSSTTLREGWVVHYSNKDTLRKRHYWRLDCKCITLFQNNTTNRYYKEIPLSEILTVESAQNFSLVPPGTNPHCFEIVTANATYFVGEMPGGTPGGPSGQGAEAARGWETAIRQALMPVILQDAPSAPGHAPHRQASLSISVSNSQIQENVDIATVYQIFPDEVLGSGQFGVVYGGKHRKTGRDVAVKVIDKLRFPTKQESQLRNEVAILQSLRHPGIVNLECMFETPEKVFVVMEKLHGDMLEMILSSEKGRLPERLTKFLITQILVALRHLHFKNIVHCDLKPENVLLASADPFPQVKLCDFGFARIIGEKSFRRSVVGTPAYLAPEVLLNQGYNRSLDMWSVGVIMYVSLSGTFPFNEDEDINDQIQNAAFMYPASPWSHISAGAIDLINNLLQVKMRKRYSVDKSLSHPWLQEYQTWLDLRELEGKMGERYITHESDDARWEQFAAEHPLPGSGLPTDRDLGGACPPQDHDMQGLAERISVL
Put plainly: Inhibition of PKD2 (unknown origin) at 30 uM by microfluidic mobility shift assay relative to control. In a few lines:
as §1

The target of assay [11] is Tyrosine-protein kinase Fyn (Homo sapiens, UniProt P06241). Put plainly: Inhibition of FYN (unknown origin) at 30 uM by microfluidic mobility shift assay relative to control. In short, it runs like this: as §1
Assay [12] addresses Ribosomal protein S6 kinase alpha-1 (Homo sapiens, UniProt Q15418). Put plainly: Inhibition of RSK1 (unknown origin) at 30 uM by microfluidic mobility shift assay relative to control. In short, it runs like this:
as §1

The target in assay [13] is MAP kinase-activated protein kinase 2 (Homo sapiens) (UniProt P49137). Put plainly: Inhibition of MK2 (unknown origin) at 30 uM by microfluidic mobility shift assay relative to control. In short, it runs like this: as §1
Assay [14] concerns the target Mitogen-activated protein kinase 3 (Homo sapiens, UniProt P27361). The experiment in a line: Inhibition of ERK1 (unknown origin) at 30 uM by microfluidic mobility shift assay relative to control. In a few lines: as §1
In assay [15] the target is T3, Serine/threonine-protein kinase Chk1 (Homo sapiens) (UniProt O14757).
T3 sequence (whole entry): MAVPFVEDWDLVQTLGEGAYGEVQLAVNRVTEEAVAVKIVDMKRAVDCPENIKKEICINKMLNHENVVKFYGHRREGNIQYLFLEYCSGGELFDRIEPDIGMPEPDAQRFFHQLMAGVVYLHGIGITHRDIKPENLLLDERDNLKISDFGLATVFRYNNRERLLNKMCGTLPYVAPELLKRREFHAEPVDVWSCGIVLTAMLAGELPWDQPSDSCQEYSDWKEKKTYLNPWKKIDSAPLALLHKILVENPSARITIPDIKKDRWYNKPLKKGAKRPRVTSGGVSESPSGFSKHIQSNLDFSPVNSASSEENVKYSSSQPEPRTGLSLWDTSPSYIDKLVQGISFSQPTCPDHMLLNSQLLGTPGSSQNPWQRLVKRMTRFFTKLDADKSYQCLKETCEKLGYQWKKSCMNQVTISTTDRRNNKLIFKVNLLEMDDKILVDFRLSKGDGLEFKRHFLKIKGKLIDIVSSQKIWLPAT
The experiment in a line: Inhibition of CHK1 (unknown origin) at 30 uM by microfluidic mobility shift assay relative to control. In short, it runs like this:
as §1

Chain of Tyrosine-protein kinase Fyn (P06241 2-537 limits assumed): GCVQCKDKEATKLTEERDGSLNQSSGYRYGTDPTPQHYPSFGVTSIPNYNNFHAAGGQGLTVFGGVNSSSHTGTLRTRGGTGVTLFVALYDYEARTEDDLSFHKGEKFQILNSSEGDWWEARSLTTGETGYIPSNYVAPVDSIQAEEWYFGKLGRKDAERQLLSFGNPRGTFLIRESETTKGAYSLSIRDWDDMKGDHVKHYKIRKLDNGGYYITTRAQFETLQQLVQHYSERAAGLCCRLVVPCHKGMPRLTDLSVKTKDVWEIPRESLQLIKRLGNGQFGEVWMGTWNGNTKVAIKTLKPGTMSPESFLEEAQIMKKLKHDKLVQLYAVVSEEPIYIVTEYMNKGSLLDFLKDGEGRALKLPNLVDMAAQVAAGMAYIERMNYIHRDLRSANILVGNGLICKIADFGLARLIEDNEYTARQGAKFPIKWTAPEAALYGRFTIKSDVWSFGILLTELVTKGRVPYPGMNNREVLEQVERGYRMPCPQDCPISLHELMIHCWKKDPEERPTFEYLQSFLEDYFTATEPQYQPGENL
Chain of Tyrosine-protein kinase Lyn (P07948 2-512 limits assumed): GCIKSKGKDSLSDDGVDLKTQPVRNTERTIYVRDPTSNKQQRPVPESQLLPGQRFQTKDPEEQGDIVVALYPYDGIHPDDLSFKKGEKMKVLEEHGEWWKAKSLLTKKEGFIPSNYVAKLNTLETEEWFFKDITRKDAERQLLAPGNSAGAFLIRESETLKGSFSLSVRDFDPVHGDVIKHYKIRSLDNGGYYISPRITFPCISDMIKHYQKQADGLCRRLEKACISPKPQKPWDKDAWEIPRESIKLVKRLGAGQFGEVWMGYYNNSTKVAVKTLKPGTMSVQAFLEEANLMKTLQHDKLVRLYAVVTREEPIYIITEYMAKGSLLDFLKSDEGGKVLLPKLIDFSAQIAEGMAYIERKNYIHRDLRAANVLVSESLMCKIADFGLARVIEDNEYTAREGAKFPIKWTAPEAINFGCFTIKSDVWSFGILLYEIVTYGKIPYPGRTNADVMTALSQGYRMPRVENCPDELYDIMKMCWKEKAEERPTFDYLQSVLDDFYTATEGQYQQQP
Chain of RAC-beta serine/threonine-protein kinase (P31751 whole entry): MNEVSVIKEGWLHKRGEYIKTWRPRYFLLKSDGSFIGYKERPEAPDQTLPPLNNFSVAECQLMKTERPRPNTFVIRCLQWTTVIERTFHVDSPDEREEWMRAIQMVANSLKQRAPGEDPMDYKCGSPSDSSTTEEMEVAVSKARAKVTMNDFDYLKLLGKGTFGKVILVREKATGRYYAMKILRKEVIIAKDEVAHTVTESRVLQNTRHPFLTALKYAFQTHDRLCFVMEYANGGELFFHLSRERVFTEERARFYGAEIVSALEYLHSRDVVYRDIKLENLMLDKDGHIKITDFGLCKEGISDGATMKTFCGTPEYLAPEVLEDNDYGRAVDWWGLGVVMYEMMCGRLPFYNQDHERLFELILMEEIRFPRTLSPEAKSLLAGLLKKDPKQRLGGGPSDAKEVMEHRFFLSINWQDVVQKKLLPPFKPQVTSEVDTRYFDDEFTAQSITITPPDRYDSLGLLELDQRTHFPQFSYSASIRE
Chain of Glycogen synthase kinase-3 beta (P49841 whole entry, looked up): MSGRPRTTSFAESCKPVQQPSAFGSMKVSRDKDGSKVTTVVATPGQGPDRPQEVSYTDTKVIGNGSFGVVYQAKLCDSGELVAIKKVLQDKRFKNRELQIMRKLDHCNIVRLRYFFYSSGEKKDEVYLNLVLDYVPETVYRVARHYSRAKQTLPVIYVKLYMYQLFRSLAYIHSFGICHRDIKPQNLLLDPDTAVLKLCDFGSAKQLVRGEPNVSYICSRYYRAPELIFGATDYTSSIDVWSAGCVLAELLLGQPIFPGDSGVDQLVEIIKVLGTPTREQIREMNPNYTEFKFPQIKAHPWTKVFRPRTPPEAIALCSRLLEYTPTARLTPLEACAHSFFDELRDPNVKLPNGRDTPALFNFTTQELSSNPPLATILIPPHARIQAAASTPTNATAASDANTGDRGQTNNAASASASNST
Chain of RAC-alpha serine/threonine-protein kinase (P31749 whole entry): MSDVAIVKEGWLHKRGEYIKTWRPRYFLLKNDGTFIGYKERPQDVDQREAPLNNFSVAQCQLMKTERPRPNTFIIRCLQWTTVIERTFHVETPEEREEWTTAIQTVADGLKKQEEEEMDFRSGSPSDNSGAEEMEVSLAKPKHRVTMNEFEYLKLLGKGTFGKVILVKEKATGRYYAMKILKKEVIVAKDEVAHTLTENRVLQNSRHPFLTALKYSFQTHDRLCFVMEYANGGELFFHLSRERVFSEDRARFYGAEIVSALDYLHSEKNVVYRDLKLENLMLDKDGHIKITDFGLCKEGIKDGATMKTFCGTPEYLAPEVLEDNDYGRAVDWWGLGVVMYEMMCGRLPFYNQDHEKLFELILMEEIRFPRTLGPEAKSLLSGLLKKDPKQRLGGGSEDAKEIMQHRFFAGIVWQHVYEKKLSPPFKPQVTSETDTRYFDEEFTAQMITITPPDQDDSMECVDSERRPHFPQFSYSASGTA
Chain of Tyrosine-protein kinase ABL1 (P00519 whole entry): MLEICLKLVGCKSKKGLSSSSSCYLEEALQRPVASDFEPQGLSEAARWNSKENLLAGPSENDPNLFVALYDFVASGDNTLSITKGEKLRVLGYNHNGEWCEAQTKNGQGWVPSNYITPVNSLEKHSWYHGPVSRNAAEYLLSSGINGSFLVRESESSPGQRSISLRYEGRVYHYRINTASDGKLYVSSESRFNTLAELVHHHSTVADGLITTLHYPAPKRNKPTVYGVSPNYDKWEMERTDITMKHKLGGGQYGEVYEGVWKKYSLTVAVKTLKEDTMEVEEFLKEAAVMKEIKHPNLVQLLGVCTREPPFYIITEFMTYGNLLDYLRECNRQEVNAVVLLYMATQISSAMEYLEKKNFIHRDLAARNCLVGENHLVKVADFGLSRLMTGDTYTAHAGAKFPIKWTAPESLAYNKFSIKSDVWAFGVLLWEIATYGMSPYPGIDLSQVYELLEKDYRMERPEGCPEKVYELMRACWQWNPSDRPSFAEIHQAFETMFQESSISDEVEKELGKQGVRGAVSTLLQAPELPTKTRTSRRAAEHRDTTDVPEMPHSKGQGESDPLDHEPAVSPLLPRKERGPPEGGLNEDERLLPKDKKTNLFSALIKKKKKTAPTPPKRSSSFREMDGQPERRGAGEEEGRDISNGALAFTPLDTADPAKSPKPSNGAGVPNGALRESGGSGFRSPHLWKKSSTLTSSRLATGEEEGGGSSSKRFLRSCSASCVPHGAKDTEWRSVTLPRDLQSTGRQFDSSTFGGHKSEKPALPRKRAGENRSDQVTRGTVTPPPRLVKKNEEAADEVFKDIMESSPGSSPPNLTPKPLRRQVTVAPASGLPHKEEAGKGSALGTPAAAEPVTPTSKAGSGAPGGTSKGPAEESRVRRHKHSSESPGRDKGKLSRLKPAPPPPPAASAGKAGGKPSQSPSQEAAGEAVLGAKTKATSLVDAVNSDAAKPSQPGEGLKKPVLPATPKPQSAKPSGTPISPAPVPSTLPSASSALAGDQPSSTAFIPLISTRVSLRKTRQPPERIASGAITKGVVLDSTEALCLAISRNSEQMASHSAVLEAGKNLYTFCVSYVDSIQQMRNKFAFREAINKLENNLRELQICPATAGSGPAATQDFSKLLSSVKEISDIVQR
Chain of Mitogen-activated protein kinase 3 (P27361 whole entry): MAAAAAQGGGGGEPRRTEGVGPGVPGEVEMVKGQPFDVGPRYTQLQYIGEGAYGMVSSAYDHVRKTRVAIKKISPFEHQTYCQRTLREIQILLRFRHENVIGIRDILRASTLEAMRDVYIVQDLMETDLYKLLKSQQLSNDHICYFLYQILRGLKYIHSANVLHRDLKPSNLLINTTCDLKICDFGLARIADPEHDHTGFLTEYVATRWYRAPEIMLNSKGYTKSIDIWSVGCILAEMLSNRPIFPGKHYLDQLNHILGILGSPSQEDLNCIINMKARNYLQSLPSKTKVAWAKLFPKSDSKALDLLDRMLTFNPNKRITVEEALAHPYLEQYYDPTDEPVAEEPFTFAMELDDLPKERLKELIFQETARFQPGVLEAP
Chain of Ribosomal protein S6 kinase alpha-1 (Q15418 whole entry): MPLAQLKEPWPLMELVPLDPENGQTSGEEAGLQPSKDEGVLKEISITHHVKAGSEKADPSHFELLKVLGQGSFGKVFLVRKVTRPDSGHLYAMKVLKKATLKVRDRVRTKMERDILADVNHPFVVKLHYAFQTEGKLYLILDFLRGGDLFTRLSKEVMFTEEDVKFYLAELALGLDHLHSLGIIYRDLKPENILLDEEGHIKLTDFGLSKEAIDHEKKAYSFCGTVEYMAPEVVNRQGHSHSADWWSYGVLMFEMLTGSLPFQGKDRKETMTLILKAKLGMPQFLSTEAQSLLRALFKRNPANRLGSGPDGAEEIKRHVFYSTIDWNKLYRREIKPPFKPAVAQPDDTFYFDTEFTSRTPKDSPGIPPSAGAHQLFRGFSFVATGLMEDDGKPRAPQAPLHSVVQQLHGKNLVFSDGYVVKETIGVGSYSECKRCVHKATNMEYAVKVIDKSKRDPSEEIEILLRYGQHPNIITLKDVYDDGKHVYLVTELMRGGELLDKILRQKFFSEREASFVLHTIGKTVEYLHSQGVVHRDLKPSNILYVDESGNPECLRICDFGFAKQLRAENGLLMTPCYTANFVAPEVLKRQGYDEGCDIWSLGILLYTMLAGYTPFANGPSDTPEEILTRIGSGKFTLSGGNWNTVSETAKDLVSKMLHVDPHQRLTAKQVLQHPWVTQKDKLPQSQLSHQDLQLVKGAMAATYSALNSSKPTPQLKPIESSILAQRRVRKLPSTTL

On to `c1ccc(CC2CCNC3(CCN(c4ncnc5[nH]cnc45)CC3)C2)cc1` (racemic), for which the inhibition in assay [1] was determined as 21%; in [2], 0%; in the assay listed under Homo sapiens, 101%; in assay [3], 0%; in [4] it was 64%; in assay [5], 16%. For the same compound, the inhibition is 53% in [6]; 98% in assay [7]; 98% in [8]; 101% in assay [9]; 84% in [10]; 28% in assay [11]. The inhibition was determined as 90% in [12], 3% in assay [13], 66% in assay [14] and 84% in assay [15].

`c1nc(N2CCCC3(CCNCC3)C2)c2nc[nH]c2n1`: the inhibition in [1] is 32%; in [2], 3%; in the assay filed under Homo sapiens, 98%; in [3], 21%; in assay [4], 70%; in assay [5], 32%. The inhibition in assay [6] came to 33%; in assay [7] it was 35%; in assay [8], 26%; in [9], 85%; in assay [10], 55%; in assay [11] it was 33%. Besides, the inhibition worked out at 71% in [12], 19% in [13], 16% in assay [14] and 71% in [15].

For orientation: inhibition means the change of the read-out against control, counted positive when it falls.
